Screening results: PubChem, The Scripps Research Institute Molecular Screening Center
An excerpt weighted towards active compounds, which were near 3.6% of everything screened.
IMP-1 inhibitor = IMP-1 metallo-beta-lactamase inhibitors, primary screen, biochemical, epi-absorbance readout, Pseudomonas aeruginosa enzyme | purified IMP-1, nitrocefin hydrolysis, epi-absorbance fluorescence | inhibition, % at 5.6 µM | actives 0.45% (n = 290,000) | AID 1556, 2009;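 active = inhibition above the mean plus 3 SD of all compounds in the same screening run, cut at about 4.5% in these data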;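 also: 0% = IMP-1 with DMSO and 100% = DMSO wells lacking enzyme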
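Assay system: purified IMP-1; Quantity: IMP-1 0.2 nM before substrate addition; Medium: HEPES buffer pH 7.1 with ZnSO4 and Brij 35; Incubation: 15 min enzyme–compound preincubation, then 25 min nitrocefin reaction, 25 °C; Signal: fluorescence quenching readout, ex 480/em 530 nm; Controls: DMSO with and without IMP-1; Repeats: singlicate testing.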
PAFAH2 FP inh = PAFAH2 enzyme inhibitors, primary screen, biochemical, fluorescence polarization, human. Platelet-activating factor acetylhydrolase 2, cytoplasmic (Homo sapiens), Q99487. recombinant PAFAH2, FP-rhodamine activity probe. inhibition, % at 3.39 µM. actives 0.99% (n = 340,000). AID 492956, 2010;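 active = inhibition above the mean over all tested compounds plus 3 SD, cut at about 30% in these data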;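 also: inhibitors block probe labeling of enzyme so polarization drops; 0% = enzyme with DMSO and 100% = wells lacking PAFAH2 protein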
VIM-2 inhibitor = VIM-2 metallo-beta-lactamase inhibitors, primary screen, biochemical, epi-absorbance readout, Pseudomonas aeruginosa enzyme; AID 1527, 2009; purified VIM-2, nitrocefin hydrolysis, epi-absorbance fluorescence; actives 0.89% (n = 290,000); inhibition, % at 5.6 µM;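 active = inhibition above the mean of all tested compounds plus 3 SD, cutoff set per screening run, cut at about 7.5% in these data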;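 also: red hydrolysis product quenches plate fluorescence so inhibitors raise well fluorescence; 0% = enzyme with DMSO and 100% = DMSO without enzyme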
PAFAH1B3 inh = PAFAH1B3 enzyme inhibitors, primary screen, biochemical, fluorescence polarization, human; recombinant PAFAH1B3, FP-rhodamine probe; inhibition, % at 3.39 µM; actives 0.28% (n = 340,000);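 active = inhibition above the screen-wide average of all tested compounds plus 3 SD, cut at about 25% in these data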;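 also: 0% = enzyme with DMSO only and 100% = wells lacking PAFAH1B3 protein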
pPAFAH FP inh = pPAFAH enzyme inhibitors, primary screen, biochemical, fluorescence polarization, human; Platelet-activating factor acetylhydrolase (Homo sapiens), Q13093; inhibition, % at 3.39 µM; recombinant pPAFAH, FP-rhodamine probe fluorescence polarization; actives 1.5% (n = 330,000); AID 463082, 2010;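 active = inhibition above the mean inhibition across the screen plus 3 SD, cut at about 25% in these data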;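 also: inhibitors block binding of the rhodamine activity-based probe so polarization drops; 0% = enzyme with DMSO and 100% = wells lacking pPAFAH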
Target sequence (Q13093 whole entry, looked up): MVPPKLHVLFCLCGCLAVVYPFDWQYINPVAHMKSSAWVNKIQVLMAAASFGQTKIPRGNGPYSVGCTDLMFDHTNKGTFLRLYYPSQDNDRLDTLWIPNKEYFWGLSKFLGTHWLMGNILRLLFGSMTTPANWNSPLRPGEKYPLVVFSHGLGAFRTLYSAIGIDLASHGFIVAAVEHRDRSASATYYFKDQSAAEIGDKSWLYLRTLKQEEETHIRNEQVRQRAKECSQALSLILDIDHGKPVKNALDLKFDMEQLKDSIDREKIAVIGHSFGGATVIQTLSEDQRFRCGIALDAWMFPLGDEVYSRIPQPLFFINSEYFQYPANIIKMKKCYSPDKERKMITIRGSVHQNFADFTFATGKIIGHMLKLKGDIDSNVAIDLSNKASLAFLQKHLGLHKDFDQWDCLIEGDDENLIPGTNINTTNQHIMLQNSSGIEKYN
PAFAH1B2 inh = PAFAH1B2 enzyme inhibitors, primary screen, biochemical, fluorescence polarization, human; Platelet-activating factor acetylhydrolase IB subunit alpha2 (Homo sapiens), P68402; inhibition, % at 3.39 µM; actives 1.2% (n = 340,000); recombinant PAFAH1B2, FP-rhodamine activity probe;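 active = inhibition above the mean of all tested compounds plus 3 SD, cut at about 24% in these data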;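 also: 0% = enzyme with DMSO and 100% = wells lacking PAFAH1B2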
Target sequence (P68402 whole entry, looked up): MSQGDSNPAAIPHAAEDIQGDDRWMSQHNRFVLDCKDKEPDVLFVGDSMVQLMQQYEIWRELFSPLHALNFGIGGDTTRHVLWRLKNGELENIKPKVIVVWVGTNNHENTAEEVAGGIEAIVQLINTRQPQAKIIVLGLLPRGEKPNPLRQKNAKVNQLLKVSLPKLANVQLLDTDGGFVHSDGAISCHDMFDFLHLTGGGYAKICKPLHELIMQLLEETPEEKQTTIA
An asterisk follows results filed as active; . = not tested or not shown.

SMILES | IMP-1 inhibitor | PAFAH2 FP inh | VIM-2 inhibitor | PAFAH1B3 inh | pPAFAH FP inh | PAFAH1B2 inh
COc1ccc(-c2nc(CS(=O)(=O)CC(=O)NCCc3ccc(C)cc3)c(C)o2)cc1 | 6.2* | 0 | -1 | 5 | -2 | 0
CN(CC(=O)Nc1ccc(F)c(F)c1F)C(=O)c1ccc2c(c1)S(=O)(=O)N=C1CCCCCN12 | . | -2 | . | 3 | -1 | -4
O=C(N/N=C/c1cn(Cc2cccc(F)c2)c2ccccc12)c1cc(O)cc(O)c1 | -1 | 8 | -1 | 44* | . | 26*
C/C(=N\NC(=O)c1c[nH]c2ccccc12)c1ccc(C)o1 | -2 | 10 | -5 | 2 | 2 | 2
NC(=O)c1ccc(N=C2C(=O)Nc3ccc([N+](=O)[O-])cc32)cc1 | 1 | 11 | -1 | 56* | 1 | 12
O=c1cc(-c2ccccc2)oc2cc(O)ccc12 | . | -3 | . | 3 | . | 2
CCCC(=O)Nc1ccc(-c2nc3ncccc3o2)cc1 | -4 | -1 | 0 | 5 | . | 1
COc1ccc(Nc2cc(C)nc3nc(C)nn23)c(OC)c1 | -3 | 2 | 12* | -3 | 2 | -1
Oc1ccc(/C=N/Nc2ccc3ccccc3c2)c(O)c1 | 4 | 5 | 0 | 12 | 25* | 2
CCN(CC)c1ccc(NC(=O)CSc2nc(C3CC3)nc3ccccc23)cc1C | -2 | 7 | -2 | 7 | 31* | 4
COc1ccc(-c2nn(CCC(=O)O)cc2/C=C2\SC(N)=NC2=O)cc1 | -3 | 3 | -3 | 16 | -3 | 4
O=C(NC(Cc1ccccc1)C(=O)O)C1CCN(S(=O)(=O)c2cccc(C(F)(F)F)c2)CC1 (configuration not stated) | -2 | -3 | -3 | 8 | 27* | 11
Cc1nc(SCC(=O)N2CCC(Cc3ccccc3)CC2)[nH]c(=O)c1C | . | -2 | . | 7 | 4 | 5
O=C1N[C@@H](Cc2ccccc2)COC(=O)[C@@H](Cc2ccc(F)cc2)CC/C=C/C[C@@H]1CC(=O)N(CCO)Cc1ccccc1 | . | 15 | . | 4 | 9 | 26*
CC(=O)c1cccc(Nc2cc(C)nc3ccc(C)cc23)c1 | -5 | 5 | 9.8* | 7 | -1 | 2
C=CCn1c(C)c(/C=C/c2cc[n+](C)cc2)c2ccccc21 | 4 | 3 | 9.3* | 4 | -3 | 4
COc1cccc2cc(C(=O)NCc3ccccc3Cl)c(=O)oc12 | 1 | 5 | -1 | 8 | -2 | 3
CCOc1ccc(NS(=O)(=O)c2ccc(NC(=S)NC(=O)C(C)C)cc2)cc1 | -1 | -6 | -5 | -1 | 33* | -2
Cc1cccc(OCCC(=O)OCC(=O)Nc2c(C)nn(-c3ccccc3)c2C)c1 | . | 3 | . | 3 | 29* | 1
CN(C(=S)Nc1ccccc1)c1ccccc1 | 0 | 3 | 1 | 3 | 2 | 6
O=C(N1CCCCC1)C1(c2ccccc2)CCCCC1 | -2 | -3 | -1 | 3 | 1 | 30*
Oc1c(Br)cc(Br)cc1CNc1cnc2ccccc2c1 | 14* | 8 | 3 | 7 | 15 | 2
CCOc1ccc(NC(=O)CN2C(=O)NC(CCc3ccccc3)C2=O)cc1OCC (configuration not stated) | . | 2 | . | 6 | -2 | 3
O=C(COC(=O)C1CC2C=CC1C2)Nc1ccccc1F (configuration not stated) | -2 | 34* | 0 | 3 | 24 | -1
O=C(N/N=C/c1cc(Br)ccc1O)c1ccncc1 | 0 | 4 | -1 | 11 | 8 | 4
SMILES | IMP-1 inhibitor | PAFAH2 FP inh | VIM-2 inhibitor | PAFAH1B3 inh | pPAFAH FP inh | PAFAH1B2 inh
CCCCC(=O)c1ccc(O)cc1 | -2 | -1 | -1 | 6 | 19 | 3
COc1cc2c(-c3ccc4[nH]ccc4c3)c(-c3ccc(C#N)cc3)oc(=O)c2cc1OC | . | -15 | . | -14 | 0 | -8
COc1cc(CNCc2ccccn2)ccc1OCc1ccc(Cl)cc1Cl | -2 | 2 | 4 | 7 | 12 | 9
CCCCCCc1cc2cc(S(=O)(=O)c3ccc(F)c(Cl)c3)c(=O)oc2cc1O | -3 | 26 | -2 | 3 | 33* | 1
O=C(COC(=O)c1ccc([N+](=O)[O-])s1)NNC(=O)c1ccccc1 | . | 36* | . | 36* | 22 | 10
NNC(=O)c1oc2nc(-c3ccco3)cc(-c3ccco3)c2c1N | -3 | . | -2 | . | 34* | .
O=C(NC1CCCCC1)C(c1ccc(O)c(O)c1)N(C(=O)Cn1nnc2ccccc21)c1cccc(O)c1 (configuration not stated) | 11* | 1 | 1 | 10 | 10 | 1
Cc1cccc(NC(=O)COC(=O)c2cccc3c2C(=O)c2ccccc2C3=O)c1C | -1 | 13 | -1 | 13 | 31* | 4
COc1ccc([C@H]2Cc3cc(O)cc(O)c3C(=O)O2)cc1O | . | 2 | . | -2 | 2 | -4
O=S(=O)(Nc1cccc(-c2ccc(N3CCCCCC3)nn2)c1)c1ccc(F)cc1 | -1 | 3 | -3 | 9 | 20 | 17
Cc1ccc(S(=O)(=O)NC(CC(C)C)C(=O)NCC(C)(C)N2CCOCC2)cc1 (configuration not stated) | . | -6 | . | 6 | 1 | 2
CCc1ccc(CNc2ccc3c(c2)ncn3C(C)(C)C)cc1 | -5 | -5 | -3 | 10 | 10 | 13
N#CC1=C(N)Oc2c(ccc3cccnc23)C1c1ccccc1 (configuration not stated) | -3 | 3 | 1 | 13 | 12 | 2
CCN(CC(=O)NCc1cccs1)C(=O)c1ccc(S(=O)(=O)Nc2ccccc2F)cc1 | . | 0 | . | 7 | 4 | 3
N#Cc1c2ccc([N+](=O)[O-])cc2[n+]([O-])n1-c1ccccc1 | . | 3 | . | 6 | 3 | 3
Cc1ccc(C)c(SCC(=O)OCC(=O)c2ccco2)c1 | -2 | 15 | -1 | 6 | 28* | 1
Oc1ccc(/C=N/n2c(-c3ccccc3)n[nH]c2=S)cc1 | 0 | -1 | 9.2* | 2 | -7 | 4
Cc1cc(NC(=O)c2ccc3c(c2)OCO3)no1 | 4.7* | -5 | 1 | 7 | -1 | 1
COc1ccc(/C=C/c2nc(C#N)c(NCCN(C)C)o2)cc1OC | -3 | -1 | 10* | 13 | 5 | 2
O=C(CN(c1cccc(Cl)c1)S(=O)(=O)c1ccc(Cl)cc1)NCc1ccccn1 | -1 | 13 | 2 | 16 | -3 | 1
